Peptide text beside a SMILES is read from it. * marks the point of attachment. Cbz = O=C(OCc1ccccc1)*
Key:
KRASm/TP53‐ HCT116 cells = test: MTS cell viability assay, KRASm/TP53‐ HCT116; format: cell-based; conditions: for recovery of the efficacy of L‐OHP on KRASm/TP53‐ HCT116 cells / cell growth rate of KRASm/TP53‐ HCT116 cells: Figure S2, Bay11‐7082 5 μM, TPCA1 20 μM, 72 hours; for recovery of the efficacy of L‐OHP on KRASm/TP53‐ HCT116 cells: MG132 0.5 μM with L‐OHP 4 μM; for cell growth rate of KRASm/TP53‐ HCT116 cells: MG132 0.5 μM; for IC50: read-out: IC50 on KRASm/TP53‐ HCT116 cells, MTS assay, 72 hours post-treatment, n = 3
How it was run: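 HCT116 KRASm/TP53- cells were grown in RPMI1640 with 10% FBS and 1% penicillin/streptomycin at 37°C, 5% CO2, and plated at 4 × 10^5 per well. After 24 h, Bay11-7082 (0, 5 μM), TPCA1 (0, 20 μM) or MG132 (0, 0.5 μM), all in DMSO, were added with L-OHP (0 or 4 μM). Viability was read by MTS after 72 h.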

Safety = format: in vivo, mice
How it was run: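 Female BALB/c nude mice (6 weeks old, 7-8 per group) received s.c. KRASm/TP53w HCT116 cells (4 × 10^6) and were grouped by stratified randomization on tumor volume on day 9 after implant (day 0). L-OHP was given i.p. on days 0, 3, 7, 10, 14 and 17; controls got saline 10 mL/kg. Body weight was taken on days 0, 7, 14 and 21, with hematology and biochemistry on day 21 blood. Mean ± SD; Student's t test.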

KRASm/TP53w HCT116 cells = test: MTS cell viability assay, KRASm/TP53w HCT116; format: cell-based; conditions: read-out: IC50 on KRASm/TP53w HCT116 cells, 72 hours post-treatment, n = 3
How it was run: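 ATCC parental HCT116 (KRAS mutant/TP53 wild-type) grown in RPMI1640 with 10% FBS and 1% penicillin/streptomycin at 37°C, 5% CO2. Seeded at 4 × 10^5 cells/well; test compound in DMSO added after 24 h at six levels (0–10 μM or 0–25 μM series). Viability by MTS tetrazolium read-out after 72 h. IC50 reported as mean ± SD, n = 3.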

[1] = tested on: NF‐κB activity in KRASm/TP53‐ HCT116 cells; test: NF‐κB activity luciferase assay, KRASm/TP53‐ HCT116; format: cell-based; conditions: 3 hours treatment
How it was run: (§1)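 Reporter assay: cells seeded at 5 × 10^4/well. After 1 day, shifted to RPMI1640 with 1% FBS for 24 h. Cotransfected by lipofection with NF‑κB‑RE luc2P luciferase plasmid plus CMV‑β‑galactosidase plasmid. 3 h later, test compound added at various concentrations in 1% FBS medium for 3 h. Cells lysed; activity expressed as luciferase/β‑galactosidase.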

[2] = tested on: NF‐κB activity in KRASm/TP53w HCT116 cells; test: NF‐κB activity luciferase assay, KRASm/TP53w HCT116; format: cell-based; conditions: 3 hours treatment
How it was run: as §1

proteasome = test: Proteasome activity in vitro
[3] = day 21, L‐OHP 8 mg/kg i.p. twice a week for 3 weeks
[4] = day 21, monotherapies compared to the control group, combination compared to L‐OHP monotherapy

Compound | recovery of the efficacy of L‐OHP on KRASm/TP53‐ HCT116 cells (KRASm/TP53‐ HCT116 cells) | cell growth rate of KRASm/TP53‐ HCT116 cells (KRASm/TP53‐ HCT116 cells) | IC50 (KRASm/TP53w HCT116 cells) [µM] | IC50 (KRASm/TP53‐ HCT116 cells) [µM] | other results
Cc1ccc(S(=O)(=O)/C=C/C#N)cc1 [Bay11‐7082] | did not recover the efficacy of L‐OHP | suppressed cell growth rates |  |  | 
O=C1[O][Pt]2([NH][C@@H]3CCCC[C@H]3[NH]2)[O]C1=O [L‐OHP, oxaliplatin] |  |  | 1.7 | 4.8 | hemoglobin compared to the control group (Safety; [3]): significantly decreased; platelet count compared to the control group (Safety; [3]): significantly decreased; white blood cell count compared to the control group (Safety; [3]): significantly decreased; ALT level (Safety; [4]): elevated; AST level (Safety; [4]): elevated
CC(C)C[C@@H](C=O)NC(=O)[C@H](CC(C)C)NC(=O)[C@H](CC(C)C)NC(=O)OCc1ccccc1 [MG132] (Cbz-Leu-Leu-Leu-aldehyde) |  | suppressed cell growth rates |  |  | 
NC(=O)Nc1sc(-c2ccc(F)cc2)cc1C(N)=O [TPCA1] | did not recover the efficacy of L‐OHP | suppressed cell growth rates |  |  | 
curcumin |  |  | 20 | 17.4 | NF‐κB activity (luciferase/β‐galactosidase) [1]: suppressed NF‐κB activity in a dose‐dependent manner; NF‐κB activity (luciferase/β‐galactosidase) [2]: suppressed NF‐κB activity in a dose‐dependent manner; proteasome activity in vitro (proteasome): suppresses proteasome activity

Reference: publication PMC7226283 (Cancer Science, 2020)
